≈ marks a conversion by molar mass, not a printed value. Calls of active or inactive are those of the source. The calls are words filed in the database; no cut-off is given here.
Columns and labels:
[1] = target: T1, Corticotropin-releasing factor receptor 1 (Homo sapiens, UniProt P34998); experiment: Displacement of [125I]-CRF from human CRF1 receptor expressed in CHO cellular membrane fraction after 1.5 hrs by liquid scintillation counting method; type: cell-based
T1 sequence (P34998 whole entry): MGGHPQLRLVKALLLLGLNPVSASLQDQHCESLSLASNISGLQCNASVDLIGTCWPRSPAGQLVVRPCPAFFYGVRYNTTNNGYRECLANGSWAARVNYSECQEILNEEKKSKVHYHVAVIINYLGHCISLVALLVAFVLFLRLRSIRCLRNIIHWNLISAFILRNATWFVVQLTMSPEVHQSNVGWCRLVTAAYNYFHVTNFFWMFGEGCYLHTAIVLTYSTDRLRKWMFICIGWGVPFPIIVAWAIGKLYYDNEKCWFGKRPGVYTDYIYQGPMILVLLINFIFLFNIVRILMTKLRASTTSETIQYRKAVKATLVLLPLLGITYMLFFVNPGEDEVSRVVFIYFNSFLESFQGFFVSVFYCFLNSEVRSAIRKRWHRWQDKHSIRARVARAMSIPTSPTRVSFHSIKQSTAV

[2] = Cytotoxicity against human HepG2 cells assessed as rate of ATP content at 30 uM after 1 day by ATPLite-M assay relative to control; type: cell-based; details: read-out: Activity
Mus musculus [3] = experiment: Ex vivo inhibition of [125I]-CRF binding to CRF1 receptor in mouse frontal cortex at 20 mg/kg, po after 1 hr by gamma scintillation counting method; type: functional
In short: (§1)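 Compound suspended in 0.5% methyl cellulose in water and dosed orally (10 mL/kg), 5 mice/group. Incubated with 100 pM ovine 125I-CRF at rt for 2 h, then GF/C filtration.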

Mus musculus [4] = experiment: Ex vivo inhibition of [125I]-CRF binding to CRF1 receptor in mouse olfactory bulb at 20 mg/kg, po after 1 hr by gamma scintillation counting method; type: functional; in short: as §1
Mus musculus [5] = experiment: Ex vivo inhibition of [125I]-CRF binding to CRF1 receptor in mouse pituitary gland at 20 mg/kg, po after 1 hr by gamma scintillation counting method; type: functional; in short: as §1
[6] = target: T2, Corticotropin-releasing factor receptor 2 (Homo sapiens) (UniProt Q13324); experiment: Binding affinity to human CRF2alpha receptor up to 10 uM
T2 sequence (whole entry): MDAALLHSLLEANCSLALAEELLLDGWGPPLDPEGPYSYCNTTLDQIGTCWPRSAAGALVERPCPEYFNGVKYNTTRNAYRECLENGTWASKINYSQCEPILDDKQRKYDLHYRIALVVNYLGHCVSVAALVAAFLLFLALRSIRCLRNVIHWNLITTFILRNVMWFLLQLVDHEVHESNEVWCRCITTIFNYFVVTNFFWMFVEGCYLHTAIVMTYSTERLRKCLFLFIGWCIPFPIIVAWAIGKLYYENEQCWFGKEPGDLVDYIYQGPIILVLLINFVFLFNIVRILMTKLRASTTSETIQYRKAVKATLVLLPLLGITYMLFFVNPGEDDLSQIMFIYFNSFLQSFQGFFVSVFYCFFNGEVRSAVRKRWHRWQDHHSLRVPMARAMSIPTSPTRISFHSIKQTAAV

[7] = target: T2, Corticotropin-releasing factor receptor 2 (Homo sapiens); experiment: Binding affinity to human CRF2beta receptor up to 10 uM
[8] = Solubility of the compound in pH 6.8 phosphate buffer with bile acid by HPLC analysis; type: physicochemical
In short: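 DMSO stock of compound added to pH 6.8 phosphate buffer containing bile acid. After incubation, precipitate removed by filter-plate filtration; dissolved compound in filtrate quantified by HPLC.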

Mus musculus [9] = experiment: Ex vivo inhibition of [125I]-CRF binding to CRF1 receptor in mouse frontal cortex at 60 mg/kg, po after 1 hr by gamma scintillation counting method; type: functional; in short: as §1
Mus musculus [10] = experiment: Ex vivo inhibition of [125I]-CRF binding to CRF1 receptor in mouse olfactory bulb at 60 mg/kg, po after 1 hr by gamma scintillation counting method; type: functional; in short: as §1
Mus musculus [11] = experiment: Ex vivo inhibition of [125I]-CRF binding to CRF1 receptor in mouse pituitary gland at 60 mg/kg, po after 1 hr by gamma scintillation counting method; type: functional; in short: as §1
Mus musculus [12] = experiment: Suppression of stress-induced activation of hypothalamus-pituitary-adrenocortical axis in mouse assessed as reduction of plasma ATCH level at 60 mg/kg, po after 1 hr by immunoradiometric assay; type: functional, organism-based
In short: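 Mice dosed orally with compound suspended in 0.5% methyl cellulose (10 mL/kg) 1 h before test. PBS given icv (5 µL/mouse); blood taken by decapitation 0.5 h later. Plasma separated by centrifugation at 4°C; ACTH measured by immunoradiometric assay. Mean ± SEM, n = 10, Dunnett's test vs vehicle.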

[13] = Octanol-water partition co-efficient, log D of the compound at pH 7.4 by HPLC analysis; type: physicochemical

| SMILES | IC50 [1] [nM] | viability at 24 h, 30 µM [2] [%] | other results |
| --- | --- | --- | --- |
| CCCN(CCC)c1cccc2nc(Nc3c(C)cc(C)cc3C)[nH]c12 | 2500 | 41 | – |
| CCN(CC)c1ccc(C)c2nc(Nc3c(C)cc(Cl)cc3OC)n(C)c12 | 7.6 | 72 | – |
| CCCN(CCC)c1cccc2nc(Nc3c(C)cccc3C)n(C)c12 | 140 | 72 | – |
| CCN(CC)c1ccc(OC)c2nc(Nc3c(C)cc(Cl)cc3OC)n(C)c12 | 13 | 5 | – |
| CCCN(CCC)c1cc(C)nc2c(-c3cnc(N(C)C)cc3C)c(C)nn12 | – | 51 | inhibition in vivo at 20 mg/kg (Mus musculus [3]): 96%; inhibition in vivo at 20 mg/kg (Mus musculus [4]): 95%; inhibition in vivo at 20 mg/kg (Mus musculus [5]): 98% |
| CCCN(CCC)c1ccc(Cl)c2nc(Nc3c(C)cc(Cl)cc3OC)n(C)c12 | – | – | Activity [6]: inactive; Activity [7]: inactive; solubility [8]: 33 µg/mL (≈ 75.8 µM); inhibition in vivo at 60 mg/kg (Mus musculus [9]): 86%; inhibition in vivo at 60 mg/kg (Mus musculus [10]): 83%; inhibition in vivo at 60 mg/kg (Mus musculus [11]): 101%; Activity (Mus musculus [12]): Active |
| COCCN(CCOC)c1cccc2nc(Nc3c(C)cc(Br)cc3OC)n(C)c12 | 65 | 92 | – |
| CCCN(CCC)c1cccc2nc(Nc3c(C)cc(C)cc3C)n(-c3ccccc3)c12 | 2200 | 32 | logD [13]: 6.31 |
| CCCN(CCC)c1cccc2nc(Nc3ccc(C)cc3C)n(C)c12 | 84 | 79 | – |
| CCN(CC)c1ccc(Cl)c2nc(Nc3c(C)cc(Cl)cc3OC)n(C)c12 | – | 76 | – |
| CCCN(CCC)c1cccc2nc(Nc3c(C)cc(C)cc3C)oc12 | 990 | 65 | – |
| CCN(c1cccc2nc(Nc3c(C)cc(Br)cc3OC)n(C)c12)C(C)C | 11 | 87 | – |
| CCN(CC)c1ccc(C#N)c2nc(Nc3c(C)cc(Cl)cc3OC)n(C)c12 | 13 | 81 | – |
| CCN(CC)c1ccc(-c2ccccc2)c2nc(Nc3c(C)cc(Cl)cc3OC)n(C)c12 | > 10000 | 92 | – |
| CCCN(CCC)c1cccc2nc(Nc3c(C)cc(C)cc3C)n(C(C)C)c12 | 97 | 10 | logD [13]: 5.9 |
| CCCN(CCC)c1cccc2nc(Nc3c(C)cc(C)cc3C)sc12 | 77 | 75 | – |

Continued, in another order:

| IC50 [1] [nM] | SMILES | viability at 24 h, 30 µM [2] [%] | other results |
| --- | --- | --- | --- |
| 14 | CCCCN(CCCC)c1cccc2nc(Nc3c(C)cc(Br)cc3OC)n(C)c12 | 90 | – |
| 15 | CCCN(CCC)c1cccc2nc(Nc3c(C)cc(C)cc3C)n(C)c12 | 89 | logD [13]: 5.23 |
| 13 | CCN(CC)c1cccc2nc(Nc3c(C)cc(Br)cc3OC)n(C)c12 | 93 | – |
| 22 | CCCN(CCC)c1cccc2nc(Nc3c(C)cc(Cl)cc3C(C)C)n(C)c12 | 28 | logD [13]: 5.96 |
| 12 | CCCN(CCC)c1cccc2nc(Nc3c(C)cc(Br)cc3OC)n(C)c12 | 82 | logD [13]: 5.39 |
| 14 | CCCN(CCC)c1ccc(C#N)c2nc(Nc3c(C)cc(Cl)cc3OC)n(C)c12 | 83 | – |
| 170 | CCCN(CCC)c1c(Cl)cc(Cl)c2nc(Nc3c(C)cc(Cl)cc3OC)n(C)c12 | 72 | – |
| 14 | CCCN(CCC)c1cccc2nc(Nc3c(C)cc(Cl)cc3OC)n(C)c12 | – | – |
| > 10000 | CCCN(CCC)c1c(Cl)ccc2nc(Nc3c(C)cc(Cl)cc3OC)n(C)c12 | 86 | – |

Source: ChEMBL document CHEMBL3792361, “Design and Synthesis of Benzimidazoles As Novel Corticotropin-Releasing Factor 1 Receptor Antagonists” (J Med Chem, 2016)
